In assay [1] the target is T1, Cystic fibrosis transmembrane conductance regulator (Homo sapiens, UniProt P13569). Kind of assay: Inhibition of human CFTR expressed in rat FRT cells coexpressing halide indicator YFP-H148Q assessed as inhibition of halide influx at 25 uM preincubated for 15 mins by FLIPR. It is filed as cell-based. Put shortly:
(§1)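 FRT cells coexpressing human CFTR and YFP halide sensor, assayed 48 h after plating at confluence. After PBS washes, CFTR activated with 5 µM forskolin, 100 µM IBMX and 25 µM apigenin. Compound added 5 min later and incubated 15 min. Fluorescence read 2 s baseline, then 10 s after iodide-substituted PBS addition. Initial iodide influx rate obtained by nonlinear regression.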
Target sequence in this assay (P13569 whole entry, looked up): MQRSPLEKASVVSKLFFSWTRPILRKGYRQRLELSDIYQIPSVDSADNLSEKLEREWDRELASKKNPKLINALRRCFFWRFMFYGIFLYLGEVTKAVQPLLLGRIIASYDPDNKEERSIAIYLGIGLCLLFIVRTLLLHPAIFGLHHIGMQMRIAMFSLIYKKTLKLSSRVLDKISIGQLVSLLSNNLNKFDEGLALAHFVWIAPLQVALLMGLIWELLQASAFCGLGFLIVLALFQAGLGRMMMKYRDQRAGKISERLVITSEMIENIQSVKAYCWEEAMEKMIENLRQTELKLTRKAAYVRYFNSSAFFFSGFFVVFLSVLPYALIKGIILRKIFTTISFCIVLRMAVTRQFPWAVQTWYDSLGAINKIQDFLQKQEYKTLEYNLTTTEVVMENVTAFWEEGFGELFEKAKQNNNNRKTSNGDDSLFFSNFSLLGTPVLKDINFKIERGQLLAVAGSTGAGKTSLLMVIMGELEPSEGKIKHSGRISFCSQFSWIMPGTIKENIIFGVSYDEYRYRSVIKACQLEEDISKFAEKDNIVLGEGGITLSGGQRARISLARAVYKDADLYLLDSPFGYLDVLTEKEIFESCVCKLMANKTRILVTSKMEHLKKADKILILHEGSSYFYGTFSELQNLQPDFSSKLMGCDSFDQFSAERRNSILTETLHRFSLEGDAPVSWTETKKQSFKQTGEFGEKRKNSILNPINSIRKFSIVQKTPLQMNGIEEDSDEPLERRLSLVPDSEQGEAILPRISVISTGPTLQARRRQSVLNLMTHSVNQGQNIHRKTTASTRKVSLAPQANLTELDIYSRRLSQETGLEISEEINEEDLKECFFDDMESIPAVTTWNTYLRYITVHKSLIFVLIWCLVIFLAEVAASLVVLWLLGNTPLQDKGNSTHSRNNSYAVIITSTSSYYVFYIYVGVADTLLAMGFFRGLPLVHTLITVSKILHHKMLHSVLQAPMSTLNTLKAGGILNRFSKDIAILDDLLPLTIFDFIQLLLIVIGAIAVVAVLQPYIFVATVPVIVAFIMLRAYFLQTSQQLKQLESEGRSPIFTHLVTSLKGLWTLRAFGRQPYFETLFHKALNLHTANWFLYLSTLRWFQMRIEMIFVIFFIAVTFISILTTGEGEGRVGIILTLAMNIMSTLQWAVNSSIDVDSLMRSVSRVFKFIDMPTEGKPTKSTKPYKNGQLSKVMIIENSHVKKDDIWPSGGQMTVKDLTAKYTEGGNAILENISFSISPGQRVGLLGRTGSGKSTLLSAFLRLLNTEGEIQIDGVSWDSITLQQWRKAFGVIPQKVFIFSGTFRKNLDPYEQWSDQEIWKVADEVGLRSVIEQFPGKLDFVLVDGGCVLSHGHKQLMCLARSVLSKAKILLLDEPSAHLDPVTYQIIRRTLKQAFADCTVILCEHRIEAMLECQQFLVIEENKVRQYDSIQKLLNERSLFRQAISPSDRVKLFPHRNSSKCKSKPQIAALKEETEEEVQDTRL

The target of assay [2] is T1, Cystic fibrosis transmembrane conductance regulator. Kind of assay: Inhibition of human CFTR expressed in rat FRT cells coexpressing halide indicator YFP-H148Q assessed as inhibition of halide influx at 5 uM preincubated for 15 mins by FLIPR. It counts as cell-based. Put shortly: as §1
Target sequence in this assay (P13569 whole entry, looked up): as above
For assay [3] the target is unchanged. Kind of assay: Inhibition of human CFTR expressed in rat FRT cells assessed as inhibition of CPT-cAMP-induced apical membrane current in presence of transepithelial chloride gradient and basolateral membrane permeabilization with amphotericin B by short-circuit current analysis. It counts as cell-based. Put shortly: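 FRT cells stably coexpressing human wild-type CFTR, mounted in Ussing chambers. Apical 75 mM NaCl/75 mM Na gluconate, basolateral 150 mM NaCl (pH 7.3), basolateral membrane permeabilized with 250 µg/mL amphotericin B, air-bubbled, 37 °C. CFTR activated by 100 µM CPT-cAMP, then increasing inhibitor concentrations added cumulatively. Apical current recorded continuously; dose–response, SE n = 4.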
Target sequence in this assay (P13569 whole entry): as the sequence (P13569 whole entry, looked up) above

The target is the same in assay [4]. Kind of assay: Inhibition of CFTR in nonpermeabilized human bronchial epithelial cells assessed as inhibition of forskolin and IBMX-induced chloride current at by short-circuit current analysis. It is filed as cell-based, Epithelial cell. In a few lines: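 Ussing chamber short-circuit current in nonpermeabilized primary human bronchial epithelial cells on inserts; Krebs-bicarbonate both sides, bubbled with 5% CO2 in air, 37 °C. CFTR maximally activated by 10 µM forskolin plus 100 µM IBMX, then inhibitor added; current recorded continuously with voltage clamp.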
Target sequence in this assay (P13569 whole entry): as the sequence (P13569 whole entry, looked up) above

Assay [5] concerns Epithelial cell. Kind of assay: Inhibition of calcium-activated chloride channel in CFTR deficient human bronchial epithelial cells assessed as inhibition of UTP-induced chloride current at 10 uM. It counts as cell-based. In a few lines: (§2)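 Ussing-chamber short-circuit current in cystic fibrosis (CFTR-deficient) human bronchial epithelial cells, Krebs-bicarbonate both sides, 5% CO2 in air, 37 °C. ENaC blocked with 10 µM amiloride. Calcium-activated chloride channels stimulated with 100 µM UTP, compound added as indicated.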

Assay [6] concerns Epithelial cell. Kind of assay: Inhibition of calcium-activated chloride channel in CFTR deficient human bronchial epithelial cells assessed as inhibition of UTP-induced chloride current at 20 uM. It is filed as cell-based. In a few lines: as §2
In assay [7] the test system is CHO-K1. Kind of assay: Effect on basal cAMP production in CHOK1 cells at 10 uM. It counts as functional, cell-based. As to conditions: Cricetulus griseus. In a few lines: (§3)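 cAMP measured in CHO-K1 cells under basal conditions and after 20 µM forskolin, with or without compound at 10 µM; SE, n = 4.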
Assay [8] has as its system CHO-K1. Kind of assay: Effect on forskolin-induced cAMP production in CHOK1 cells at 10 uM. It counts as functional, cell-based. The note with it: Cricetulus griseus. In a few lines:
as §3

Assay [9] relates to Kidney. Kind of assay: Reduction in cyst expansion in 8-Br-cAMP treated embryonic mouse kidney organ culture model of polycystic kidney disease by transmission light microscopy. It is filed as functional, tissue-based. Put shortly:
(§4)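 E13.5 mouse metanephroi cultured on porous inserts in defined DMEM/Ham's F-12 (insulin, transferrin, selenium, prostaglandin E, T3) at 37 °C. Medium with 100 µM 8-Br-cAMP, with or without compound, replaced every 12 h. After 4 days, cyst area fraction measured by transmission light microscopy (SE, 6–8 kidneys), or paraffin sections H&E-stained (three kidneys per condition).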

In assay [10] the test system is Kidney. Kind of assay: Reduction in size of preformed cysts in 8-Br-cAMP treated embryonic mouse kidney organ culture model of polycystic kidney disease by transmission light microscopy. It is filed as functional, tissue-based. Put shortly: (§5)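 E13.5 mouse metanephroi in defined organ-culture medium with 100 µM 8-Br-cAMP, changed every 12 h, 37 °C. Compound (5 µM) added at day 3 to kidneys with preformed cysts. Cyst area fraction by transmission light microscopy at day 5, six kidneys, SE.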

For assay [11], the system named is Kidney. Kind of assay: Inhibition of cyst formation in 8-Br-cAMP treated embryonic mouse kidney organ culture model of polycystic kidney disease at 0.5 uM by transmission light microscopy. It is filed as functional. In a few lines:
as §4

The test system of assay [12] is Kidney. Kind of assay: Inhibition of cyst formation in 8-Br-cAMP treated embryonic mouse kidney organ culture model of polycystic kidney disease at 2.5 uM by transmission light microscopy. It counts as functional, tissue-based. Put shortly:
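E13.5 mouse metanephroi cultured on porous inserts in defined DMEM/Ham's F-12 (insulin, transferrin, selenium, prostaglandin E, T3) at 37 °C. Medium with 100 µM 8-Br-cAMP, with or without inhibitor, replaced every 12 h. After 4 days, transmission light micrographs scored as fractional kidney area occupied by cysts (6–8 kidneys, SE).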

Assay [13] has as its system Kidney. Kind of assay: Inhibition of cyst formation in 8-Br-cAMP treated embryonic mouse kidney organ culture model of polycystic kidney disease at 5 uM by transmission light microscopy. It is filed as functional, tissue-based. In a few lines: as §4
The subject of assay [14] is Kidney. Kind of assay: Reduction in cyst size in 8-Br-cAMP treated embryonic mouse kidney organ culture model of polycystic kidney disease by hematoxylin and eosin staining after 4 days. It counts as functional, tissue-based. In a few lines:
as §4

Assay [15] deals with Kidney. Kind of assay: Reduction in fluid accumulation in 3 days 8-Br-cAMP treated embryonic mouse kidney organ culture model of polycystic kidney disease at 5 uM after 1 or 2 days by transmission light microscopy. It counts as functional, tissue-based. Put shortly: as §5
Assay [16] concerns the target T1, Cystic fibrosis transmembrane conductance regulator. The note with it: T84, 10 uM.
Target sequence in this assay (P13569 whole entry, looked up): as above
Assay [17] has the same target. As to conditions: Epithelial cell, 10 uM.
Target sequence in this assay (P13569 whole entry, looked up): as above
The target is the same in assay [18]. The note with it: FRT, 0.5 uM.
Target sequence in this assay (P13569 whole entry, looked up): as above
For assay [19] the target is unchanged. Kind of assay: Inhibition of CFTR. Put shortly: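 Ussing-chamber apical membrane current in CFTR-expressing FRT cells under a chloride gradient: apical 75 mM NaCl/75 mM Na gluconate, basolateral 150 mM NaCl, pH 7.3. Basolateral membrane permeabilized with 250 µg/mL amphotericin B, air-bubbled, 37 °C. CFTR activated by 100 µM CPT-cAMP, then compound added at increasing concentrations. Dose–response, SE n = 4.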
Target sequence in this assay (P13569 whole entry): as the sequence (P13569 whole entry, looked up) above

Calls of active or inactive are those of the source. The rule behind the calls is not given here.

For the molecule `Cc1cc2c(cc1C)-n1c(-c3ccccc3)c3c(=O)n(C)c(=O)n(C)c3c1C(c1ccc(O)cc1)N2` (stereo unspecified), the inhibition is 99% in assay [1] and 80% in [2].

`Cc1cccc(-c2c3c(=O)n(C)c(=O)n(C)c3c3n2-c2ccccc2NC3c2cccc([N+](=O)[O-])c2F)c1` (stereo unspecified): the results for the inhibition in [1] and in assay [2] were 94% and 61%, respectively.

`Cc1ccc(C2Nc3ccccc3-n3c(-c4ccccc4)c4c(=O)n(C)c(=O)n(C)c4c32)o1` (stereo unspecified): the inhibition in [1] amounted to 97%; in [2], 87%; in [16], 100%; in assay [17], 100%; in assay [18], 65%. The concentration for half-maximal inhibition (IC50) in assay [3] was 90 nM; in assay [4], under 1000 nM. In addition, the result in the assay on Epithelial cell [5], in the assay with Epithelial cell [6], in the assay with CHO-K1 [7] and with CHO-K1 [8] was inactive. The result in the assay on Kidney [9], in the assay with Kidney [10] and in the assay with Kidney [13] was Active. For the same molecule, the inhibition at 0.5 µM in the assay with Kidney [11] turned out to be 60%. For the same molecule, the inhibition result in the assay with Kidney [12], with Kidney [14] and with Kidney [15] was “Active” throughout.

Consider `COc1cccc(C2Nc3ccccc3-n3c(-c4ccccc4C)c4c(=O)n(C)c(=O)n(C)c4c32)c1` (stereo unspecified), for which the results for the inhibition in assay [1] and in assay [2] were 94% and 62%, respectively.

With `Cc1ccc(C2Nc3ccccc3-n3c(-c4ccccc4C)c4c(=O)n(C)c(=O)n(C)c4c32)o1` (stereo unspecified), the inhibition in assay [1] was 97%; in [2], 86%.

As to `Cn1c(=O)c2c(-c3ccccc3)n3c(c2n(C)c1=O)C(c1cccc([N+](=O)[O-])c1)Nc1ccccc1-3` (stereo unspecified), the figures for the inhibition in [1] and in [2] were 90% and 60%, respectively.

Take `Cn1c(=O)c2c(-c3ccccc3)n3c(c2n(C)c1=O)C(c1ccccc1)Nc1ccccc1-3` (stereo unspecified): the inhibition worked out at 92% in assay [1] and 61% in [2].

Consider `Cn1c(=O)c2c(-c3ccccc3)n3c(c2n(C)c1=O)C(c1cccc(F)c1F)Nc1ccccc1-3` (stereo unspecified), for which the values for the inhibition in assay [1] and in [2] were 93% and 72%, respectively.

Take `COc1cccc(C2Nc3ccccc3-n3c(-c4ccccc4)c4c(=O)n(C)c(=O)n(C)c4c32)c1` (stereo unspecified): the inhibition turned out to be 86% in assay [1] and 63% in assay [2].

Take `Cn1c(=O)c2c(-c3ccccc3)n3c(c2n(C)c1=O)C(c1ccccc1F)Nc1ccccc1-3` (stereo unspecified): the inhibition in assay [1] amounted to 81%; in assay [2] it was 61%.

For the molecule `Cn1c(=O)c2c(-c3ccccc3F)n3c(c2n(C)c1=O)C(c1cccc(Cl)c1)Nc1ccccc1-3` (stereo unspecified), the inhibition in assay [1] stood at 98%; in assay [2] it was 70%.

On to `O=C(O)c1ccc(/C=C2\SC(=S)N(c3cccc(C(F)(F)F)c3)C2=O)cc1`, for which the half-inhibitory concentration (IC50) in assay [19] turned out to be 300 nM.

On to `Cc1cccc(-c2c3c(=O)n(C)c(=O)n(C)c3c3n2-c2ccccc2NC3c2ccc(C)o2)c1` (stereo unspecified), for which the inhibition in [1] is 98%; in assay [2], 82%.

With `Cn1c(=O)c2c(-c3ccccc3)n3c(c2n(C)c1=O)C(c1ccc(O)cc1)Nc1ccccc1-3` (stereo unspecified), the inhibition in assay [1] was found to be 86%; in [2], 64%.

On to `Cc1cccc(-c2c3c(=O)n(C)c(=O)n(C)c3c3n2-c2ccccc2NC3c2ccccc2F)c1` (stereo unspecified), for which the inhibition in assay [1] turned out to be 80%; in [2], 67%.

As to `O=C(CNc1ccc2ccccc2c1)N/N=C/c1cc(Br)c(O)c(Br)c1O`, the IC50 in assay [19] is 5000 nM.

As for `Cc1ccccc1-c1c2c(=O)n(C)c(=O)n(C)c2c2n1-c1ccccc1NC2c1ccccc1` (stereo unspecified), the inhibition in assay [1] amounted to 97%; in [2] it was 51%.

Regarding `COc1cccc(C2Nc3ccccc3-n3c(-c4ccccc4F)c4c(=O)n(C)c(=O)n(C)c4c32)c1` (stereo unspecified), the values for the inhibition in assay [1] and in assay [2] were 97% and 62%, respectively.

In the case of `Cc1ccccc1-c1c2c(=O)n(C)c(=O)n(C)c2c2n1-c1ccccc1NC2c1cccc([N+](=O)[O-])c1` (stereo unspecified), the inhibition amounted to 96% in assay [1] and 64% in assay [2].

On to `Cc1ccc(C2Nc3cc(C)c(C)cc3-n3c(-c4ccccc4)c4c(=O)n(C)c(=O)n(C)c4c32)o1` (stereo unspecified), for which the inhibition came to 90% in [1] and 84% in assay [2].

As for `COc1cccc(C2Nc3ccccc3-n3c(-c4cccc(C)c4)c4c(=O)n(C)c(=O)n(C)c4c32)c1` (stereo unspecified), the inhibition in [1] stood at 98%; in assay [2] it was 73%.

As to `COc1cc(O)ccc1C1Nc2ccccc2-n2c(-c3ccccc3)c3c(=O)n(C)c(=O)n(C)c3c21` (stereo unspecified), the figures for the inhibition in assay [1] and in [2] were 56% and 5%, respectively.

Turning to `Cc1cccc(-c2c3c(=O)n(C)c(=O)n(C)c3c3n2-c2ccccc2NC3c2cccc(F)c2)c1` (stereo unspecified), the inhibition in assay [1] is 93%; in [2] it was 53%.

Consider `Cc1ccc(C2Nc3cc(C)c(C)cc3-n3c(-c4ccccc4F)c4c(=O)n(C)c(=O)n(C)c4c32)o1` (stereo unspecified), for which the inhibition in assay [1] came to 87%; in [2], 80%.

Take `Cc1cccc(-c2c3c(=O)n(C)c(=O)n(C)c3c3n2-c2ccccc2NC3c2ccc(O)cc2)c1` (stereo unspecified): the inhibition in assay [1] was 94%; in [2], 71%.

Regarding `Cc1cccc(C2Nc3ccccc3-n3c(-c4ccccc4C)c4c(=O)n(C)c(=O)n(C)c4c32)c1` (stereo unspecified), the inhibition in assay [1] was 100%; in assay [2] it was 46%.

These data come from ChEMBL document CHEMBL1221227, “Nanomolar potency pyrimido-pyrrolo-quinoxalinedione CFTR inhibitor reduces cyst size in a polycystic kidney disease model” (J Med Chem, 2009).
